Laboratory results: article PMC4539048 (Science translational medicine, 2015)
Converted amounts (≈) assume the structure as drawn. “And” between values parts separate entries of the source, which are not always exact repeats. Equal values may be shown once. Marks after values point to notes of the source that are not given here.

What was measured:
panel of human kinases = experiment: Panel of human kinases; format: biochemical; details: University of Dundee
P. falciparum 3D7 [1] = experiment: Blood-stage phenotype and development by microscopy; format: cell-based; details: 10xEC50, 48 h
Procedure, shortened: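 Giemsa-stained smears were scored by microscopy, at least 200 cells per condition, for stage arrest and morphology. Standard antimalarials served as controls.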

[2] = system: P. falciparum Pf3D7_0087/N9; experiment: P. falciparum SCID mouse 4-day dosing efficacy model; format: in vivo
[3] = target: panel of 106 human receptors and ion channels; experiment: Cerep panel of 106 human receptors and ion channels; format: binding
P. cynomolgi DHODH = P. cynomolgi DHODH (Plasmodium cynomolgi, UniProt K6UE05); experiment: DHODH inhibition, DCIP spectrophotometric assay; format: biochemical
CYP enzymes = experiment: CYP induction in human hepatocytes; format: in vitro ADME
[4] = system: rabbit cardiac ventricular wedge; experiment: Rabbit cardiac ventricular wedge assay
[5] = Human pharmacokinetic prediction
P. falciparum 3D7 [6] = experiment: In vitro P. falciparum 3D7 growth inhibition; format: cell-based; details: Plasmodium falciparum, 3D7, read-out: P. falciparum 3D7 growth inhibition EC50
Procedure, shortened: (§1)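 SYBR-green growth assay on P. falciparum 3D7 and drug-resistant lines, including chloroquine- and pyrimethamine-resistant parasites, cultured in RPMI-1640 with 0.5% Albumax-II. At least triplicate data per concentration. EC50 from the log(inhibitor) vs response variable-slope (four-parameter) fit by nonlinear least squares, reported with 95% confidence intervals of the fit.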

[7] = system: P. falciparum gametocytes stages IV–V; experiment: Gametocyte assay stages IV–V; format: cell-based
[8] = Chemical and physical stability; format: physicochemical
[9] = system: P. falciparum stage V oocyst; experiment: Oocyst formation in mosquitoes
[10] = Plasma protein binding, dog; format: in vitro ADME
[11] = system: P. falciparum Dd2 and resistant clones; experiment: microbe, parasite or virus in culture; format: cell-based; details: Plasmodium falciparum, DD2|DSM265, read-out: DSM265 Dd2 EC50, Dd2/wt
Caco-2 cell monolayers = experiment: Caco-2 permeability; format: in vitro ADME
Caco-2 permeability = format: in vitro ADME; details: human, Caco-2
P. falciparum Dd2 = format: cell-based; details: Dd2, 3xEC50
P. falciparum parasites = experiment: Drug combination, fixed-ratio isobologram method; format: cell-based; details: artemisinin derivatives, OZ439, chloroquine, piperaquine, pyronaridine, mefloquine, lumefantrine, atovaquone, proguanil, P218, pyrimethamine
P. berghei DHODH = details: cited from earlier work
pig DHODH = pig DHODH (Sus scrofa, UniProt F1S3B0); experiment: DHODH inhibition, DCIP spectrophotometric assay; format: biochemical
Sequence of pig DHODH (F1S3B0 1-395): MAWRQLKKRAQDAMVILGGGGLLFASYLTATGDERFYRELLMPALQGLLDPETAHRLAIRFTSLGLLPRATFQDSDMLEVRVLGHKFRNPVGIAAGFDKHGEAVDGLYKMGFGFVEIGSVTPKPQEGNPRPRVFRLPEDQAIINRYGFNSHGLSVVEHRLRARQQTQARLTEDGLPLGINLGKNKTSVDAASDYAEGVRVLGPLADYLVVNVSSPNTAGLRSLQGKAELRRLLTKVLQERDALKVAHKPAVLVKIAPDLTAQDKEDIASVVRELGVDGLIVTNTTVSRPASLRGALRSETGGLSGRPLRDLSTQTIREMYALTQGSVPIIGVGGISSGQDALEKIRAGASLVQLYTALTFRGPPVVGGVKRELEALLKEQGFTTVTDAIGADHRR

[12] = target: human ether-a-go-go related gene (hERG) K+ channel (Homo sapiens, UniProt Q12809); experiment: hERG patch clamp assay; format: cell-based
Sequence of human ether-a-go-go related gene (hERG) K+ channel (Q12809 whole entry): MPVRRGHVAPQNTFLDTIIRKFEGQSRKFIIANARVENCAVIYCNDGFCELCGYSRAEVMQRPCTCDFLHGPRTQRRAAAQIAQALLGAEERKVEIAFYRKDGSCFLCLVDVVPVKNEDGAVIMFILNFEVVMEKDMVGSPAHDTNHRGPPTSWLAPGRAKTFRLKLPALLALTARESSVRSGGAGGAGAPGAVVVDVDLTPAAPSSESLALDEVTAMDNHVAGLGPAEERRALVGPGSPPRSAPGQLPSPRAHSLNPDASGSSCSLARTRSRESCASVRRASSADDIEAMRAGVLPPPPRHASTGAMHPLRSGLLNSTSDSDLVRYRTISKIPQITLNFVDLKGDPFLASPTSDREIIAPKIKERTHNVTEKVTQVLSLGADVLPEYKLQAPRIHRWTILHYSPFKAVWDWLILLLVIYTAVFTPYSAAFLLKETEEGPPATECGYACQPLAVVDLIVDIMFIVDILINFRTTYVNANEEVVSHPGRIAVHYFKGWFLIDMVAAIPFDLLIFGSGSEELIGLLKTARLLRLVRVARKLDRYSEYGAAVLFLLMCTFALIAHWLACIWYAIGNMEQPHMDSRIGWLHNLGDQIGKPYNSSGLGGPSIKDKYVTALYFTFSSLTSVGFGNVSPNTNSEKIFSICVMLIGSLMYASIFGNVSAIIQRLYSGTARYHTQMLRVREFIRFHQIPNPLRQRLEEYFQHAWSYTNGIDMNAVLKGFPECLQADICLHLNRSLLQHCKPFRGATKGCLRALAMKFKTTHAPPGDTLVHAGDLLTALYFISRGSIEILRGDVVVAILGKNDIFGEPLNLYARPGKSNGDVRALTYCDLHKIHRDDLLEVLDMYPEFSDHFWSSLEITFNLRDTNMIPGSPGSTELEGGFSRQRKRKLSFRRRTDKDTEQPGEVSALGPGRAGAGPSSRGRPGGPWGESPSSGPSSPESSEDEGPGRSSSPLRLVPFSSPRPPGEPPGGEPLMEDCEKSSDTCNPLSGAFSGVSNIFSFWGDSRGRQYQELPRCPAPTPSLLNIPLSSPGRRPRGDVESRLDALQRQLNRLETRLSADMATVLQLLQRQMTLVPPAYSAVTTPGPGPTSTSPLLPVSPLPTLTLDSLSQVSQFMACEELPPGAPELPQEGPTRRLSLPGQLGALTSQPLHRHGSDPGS

[13] = Cardiac safety by telemetry in conscious dogs; format: in vivo
[14] = Stability in hepatic microsomes and cryopreserved hepatocytes; format: in vitro ADME; details: across species
[15] = Protein binding in assay media; format: in vitro ADME; details: 0.5% Albumax II in RPMI-1640
[16] = system: micronucleated polychromatic erythrocytes; experiment: Oral bone marrow micronucleus test; format: in vivo; details: male CD1 mice
P. yoelii DHODH = details: cited from earlier work
P. falciparum gametes = experiment: Dual gamete formation assay; format: cell-based
[17] = system: key CYP enzymes (not individually named); experiment: CYP inhibition in human liver microsomes; format: in vitro ADME
Procedure, shortened: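 Inhibition of CYP isoforms was measured by a substrate-specific approach in human liver microsomes.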

[18] = Plasma protein binding, rat; format: in vitro ADME
[19] = system: P. falciparum early stage gametocytes stage III – IV; strain NF54; experiment: Early stage gametocyte assay; format: cell-based
rabbit DHODH = rabbit DHODH (Oryctolagus cuniculus, UniProt G1SWF3); experiment: DHODH inhibition, DCIP spectrophotometric assay; format: biochemical
Sequence of rabbit DHODH (G1SWF3 1-395): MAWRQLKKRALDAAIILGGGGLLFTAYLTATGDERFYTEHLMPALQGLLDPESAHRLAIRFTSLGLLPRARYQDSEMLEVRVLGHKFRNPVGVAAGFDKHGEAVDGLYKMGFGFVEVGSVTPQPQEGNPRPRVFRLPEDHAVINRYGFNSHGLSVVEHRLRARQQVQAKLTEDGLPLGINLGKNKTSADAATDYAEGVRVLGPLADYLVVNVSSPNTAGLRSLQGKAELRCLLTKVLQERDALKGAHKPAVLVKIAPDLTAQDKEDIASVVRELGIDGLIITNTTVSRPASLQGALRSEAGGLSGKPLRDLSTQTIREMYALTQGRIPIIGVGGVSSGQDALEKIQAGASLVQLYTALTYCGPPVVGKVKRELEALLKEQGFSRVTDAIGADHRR

[20] = system: 9 strains of P. falciparum; experiment: In vitro blood-stage activity on 9 strains of P. falciparum; format: cell-based; details: Plasmodium falciparum, read-out: EC50 range over all tested strains
Procedure, shortened: as §1

[21] = 7-day repeat dose toxicity study in mice; format: in vivo; details: highest dose tested, Day 7
Procedure, shortened: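 Mice received the test compound orally once daily at 25–200 mg/kg/day for 7 days in an exploratory (non-GLP) toxicology study. They were monitored daily for clinical signs, body weight and food consumption, with haematology, clinical chemistry and histopathology. Plasma toxicokinetic parameters, including average concentration over the dosing interval, were derived on day 1 and day 7.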

P. falciparum 3D7 [22] = experiment: In vitro killing curves / 48 h growth assay, P. falciparum 3D7 blood stage; format: cell-based
[23] = Intravenous pharmacokinetics in monkeys and dogs; format: in vivo; details: male (dogs), female (monkeys), macaque (monkeys), beagle (dogs), monkey, dog, plasma
Procedure, shortened: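 Male beagle dogs and female macaque monkeys received a single intravenous dose. Blood was collected into anticoagulant tubes and plasma was separated by centrifugation. Parent compound and metabolites were quantified by LC/MS. Typically 2–6 animals were used per study, with standard deviation given where n>2.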

[24] = determined 24 h after the last dose

Structure (SMILES): Cc1cc(Nc2ccc(S(F)(F)(F)(F)F)cc2)n2nc(C(C)(F)F)nc2n1 [DSM265, 2-(1,1-difluoroethyl)-5-methyl-[N-[4-(pentafluorosulfanyl)phenyl]1,2,4]triazolo[1,5-a]pyrimidin-7-amine]
- activity against a panel of human kinases (panel of human kinases): minimal activity
- blood-stage phenotype after treatment (P. falciparum 3D7 [1]): arrested parasites in the young trophozoite-stage
- blood concentration 23 h after the last dose, estimate of the MPC ([2]; 13 mg/kg/day (6.4 mg/kg b.i.d.), oral, 4 days): 0.53 µg/mL
- SCID mouse in vivo MPC (plasma) ([2]; blood converted to plasma with blood to plasma ratio 0.5): 1.1 ^c μg/mL
- Unbound SCID mouse in vivo MPC (plasma) ([2]; corrected with fraction unbound 0.001): 0.0011 µg/mL
- ED90 [2, 24]: 1.5 mg/kg/12 h
- dose at the MPC [2, 24]: 6.4 mg/kg/12 h
- IC50 values for the full panel [3]: > 4200 ng/mL
- IC50 (P. cynomolgi DHODH): 0.012 µM
- CYP induction (CYP enzymes): did not induce CYP enzymes
- QT and Tp-e interval ([4]; at 1 or 0.5 Hz): did not cause any significant prolongation
- Torsade de Pointes (TdP)-type arrhythmias ([4]; tested up to 5 μg/mL): no Torsade de Pointes (TdP)-type arrhythmias were observed
- plasma MPC used for the human dose prediction [5]: 1 to 2 µg/mL
- EC50 (P. falciparum 3D7 [6]): 1.8 ng/mL (≈ 4.33 nM)
- EC50, gametocytes stages IV–V [7]: no activity
- EC50 ([7]; Plasmodium falciparum, read-out: EC50, gametocytes stages IV–V): > 16000 ng/mL
- stability of solutions subjected to simulated sunlight [8]: degradation
- chemical stability in the solid state ([8]; 30°/65% relative humidity for up to 24 months): chemically stable
- inhibition at 1 µg/mL ([9]; Plasmodium falciparum, read-out: inhibition of oocyst formation): 38%
- inhibition of oocyst formation at unbound concentration ([9]; at 0.001 μg/mL unbound (human plasma fraction unbound)): 38% at 0.001
- fraction unbound [10]: 0.006
- EC50 [11]: 2.2 ng/mL (≈ 5.3 nM)
- BCS classification (Caco-2 cell monolayers; from high permeability and low aqueous solubility): BCS Class II
- substrate for Pgp and BCRP (Caco-2 cell monolayers; with verapamil and fumitremorgin C): not a substrate
- Papp A→B (Caco-2 permeability): > 30 ×10⁻⁶ cm/s
- MIR, range over two independent studies (P. falciparum Dd2): 2×10^5–2×10^7 parasites
- interaction with other antimalarials (P. falciparum parasites): additive
- activity against P. berghei DHODH (P. berghei DHODH): poor activity
- IC50 (pig DHODH): > 98.7 µM
- IC50 [12]: 1.59 to 6.98 µM
- concentration at 24 h ([13]; dog, plasma, oral, 300 mg/kg): 1300 ng/mL
- ECGs ([13]; oral doses of 30 and 300 mg/kg): within normal limits
- degradation in hepatic microsomes and cryopreserved hepatocytes [14]: minimal degradation
- Fraction unbound in assay media [15]: 0.17 ^b
- micronucleated polychromatic erythrocytes [16]: no increase
- activity against P. yoelii DHODH (P. yoelii DHODH): poor activity
- EC50, dual gamete formation assay (P. falciparum gametes): inactive
- IC50 [17]: > 10000 ng/mL
- fraction unbound [18]: 0.023
- EC50 ([19]; Plasmodium falciparum, NF54, read-out: EC50, early stage gametocytes stage III – IV): > 420 ng/mL
- EC50, early stage gametocytes stage III – IV ([19]; strain NF54): no activity
- IC50 (rabbit DHODH): > 98.7 µM
- EC50 [20]: 1 to 4 ng/mL (≈ 2.41 to 9.63 nM)
- average plasma concentration within a dosing interval (Cav) [21]: 11700 ng/mL
- EC50 (P. falciparum 3D7 [22]; Plasmodium falciparum, 3D7, 48 h, read-out: P. falciparum 3D7 in vitro growth assay EC50): 4.6 ng/mL (≈ 11.1 nM)
- lag-phase prior to parasite killing (P. falciparum 3D7 [22]; at 1xEC50): 96 h
- lag-phase prior to parasite killing (P. falciparum 3D7 [22]; at 3xEC50 and above): 24 to 48 h
- Unbound in vitro MPC (kill assay) (P. falciparum 3D7 [22]; corrected with fraction unbound in 0.5% Albumax II in RPMI-1640): 0.002 µg/mL and 0.0020 µg/mL
- P. falciparum 3D7 in vitro MPC (kill assay) (P. falciparum 3D7 [22]; minimum parasiticidal concentration = 3xEC50): 0.014 μg/mL and 0.014 ^a μg/mL
- half-life [23]: 10 to 45 h
